Test results reported in ChEMBL document CHEMBL1137180, “Synthesis and structure-activity relationship of a novel sulfone series of TNF-alpha converting enzyme inhibitors” (Bioorg Med Chem Lett, 2004).

Columns and labels:
Caco-2 [1] = experiment: Permeability action in Caco-2 cells; type: functional, Homo sapiens
[2] = target: 72 kDa type IV collagenase (Homo sapiens, UniProt P08253); experiment: inhibition of Matrix metalloprotease-2 (MMP-2)
Method in brief: (§1)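 Inhibition is reported as Ki (nM) against each isolated MMP. Each value comes from a single determination, with no replicates.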

Interstitial collagenase = target: T1, Interstitial collagenase (Homo sapiens, UniProt P03956); experiment: Inhibition of Matrix metalloprotease-1 (MMP-1); method in brief: as §1
T1 sequence (P03956 whole entry): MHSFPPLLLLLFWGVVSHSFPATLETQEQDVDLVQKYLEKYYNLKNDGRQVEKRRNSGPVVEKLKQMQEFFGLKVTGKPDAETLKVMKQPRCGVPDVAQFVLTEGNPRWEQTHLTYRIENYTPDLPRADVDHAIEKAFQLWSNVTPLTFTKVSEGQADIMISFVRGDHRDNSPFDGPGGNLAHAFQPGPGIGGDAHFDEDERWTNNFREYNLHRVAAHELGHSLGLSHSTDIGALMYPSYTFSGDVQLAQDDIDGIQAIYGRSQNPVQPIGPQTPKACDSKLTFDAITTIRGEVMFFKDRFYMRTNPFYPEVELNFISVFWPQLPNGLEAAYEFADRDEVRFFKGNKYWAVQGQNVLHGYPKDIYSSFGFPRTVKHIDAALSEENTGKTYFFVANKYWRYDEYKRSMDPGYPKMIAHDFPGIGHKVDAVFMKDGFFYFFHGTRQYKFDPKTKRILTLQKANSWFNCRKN

[3] = target: Disintegrin and metalloproteinase domain-containing protein 17 (Sus scrofa, UniProt O77636); experiment: Inhibition of porcine Tumor necrosis factor- alpha converting enzyme (TACE, ADAM17)
Disintegrin and metalloproteinase domain-containing protein 17 (Sus scrofa, UniProt O77636), sequence (O77636 whole entry, the tested form may be a part): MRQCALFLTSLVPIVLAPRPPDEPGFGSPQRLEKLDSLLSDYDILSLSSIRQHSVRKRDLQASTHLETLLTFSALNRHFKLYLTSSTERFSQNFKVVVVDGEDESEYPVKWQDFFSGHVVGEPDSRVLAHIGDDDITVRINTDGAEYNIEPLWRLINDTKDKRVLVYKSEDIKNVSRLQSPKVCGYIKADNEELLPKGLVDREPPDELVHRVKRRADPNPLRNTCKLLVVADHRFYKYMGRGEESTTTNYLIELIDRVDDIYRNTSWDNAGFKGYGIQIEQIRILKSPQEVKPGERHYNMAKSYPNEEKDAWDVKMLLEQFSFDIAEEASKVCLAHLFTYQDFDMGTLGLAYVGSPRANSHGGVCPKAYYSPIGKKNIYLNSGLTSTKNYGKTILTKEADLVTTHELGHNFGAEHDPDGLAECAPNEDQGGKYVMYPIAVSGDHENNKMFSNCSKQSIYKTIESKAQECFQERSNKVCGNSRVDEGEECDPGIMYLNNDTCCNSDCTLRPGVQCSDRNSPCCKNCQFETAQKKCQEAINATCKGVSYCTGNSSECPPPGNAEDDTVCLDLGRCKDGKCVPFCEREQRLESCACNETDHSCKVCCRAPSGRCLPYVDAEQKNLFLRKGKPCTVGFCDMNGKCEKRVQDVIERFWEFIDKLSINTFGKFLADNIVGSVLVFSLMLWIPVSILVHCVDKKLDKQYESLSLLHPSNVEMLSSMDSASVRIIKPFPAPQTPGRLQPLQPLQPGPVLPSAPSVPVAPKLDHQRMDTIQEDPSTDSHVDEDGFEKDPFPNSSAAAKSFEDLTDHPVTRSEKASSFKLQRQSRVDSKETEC

Mus musculus [4] = experiment: Compound was tested for anti TNF-alpha activity using LPS mouse model at 10 mg/kg p.o.; type: functional; details: route oral
Collagenase 3 = Collagenase 3 (Homo sapiens, UniProt P45452); experiment: Inhibition of Matrix metalloprotease-13 (MMP-13); method in brief: as §1
[5] = target: Matrix metalloproteinase-9 (Homo sapiens, UniProt P14780); experiment: Inhibition of Matrix metalloprotease-9 (MMP-9); method in brief: as §1
Matrix metalloproteinase-9, sequence (P14780 whole entry, the tested form may be a part): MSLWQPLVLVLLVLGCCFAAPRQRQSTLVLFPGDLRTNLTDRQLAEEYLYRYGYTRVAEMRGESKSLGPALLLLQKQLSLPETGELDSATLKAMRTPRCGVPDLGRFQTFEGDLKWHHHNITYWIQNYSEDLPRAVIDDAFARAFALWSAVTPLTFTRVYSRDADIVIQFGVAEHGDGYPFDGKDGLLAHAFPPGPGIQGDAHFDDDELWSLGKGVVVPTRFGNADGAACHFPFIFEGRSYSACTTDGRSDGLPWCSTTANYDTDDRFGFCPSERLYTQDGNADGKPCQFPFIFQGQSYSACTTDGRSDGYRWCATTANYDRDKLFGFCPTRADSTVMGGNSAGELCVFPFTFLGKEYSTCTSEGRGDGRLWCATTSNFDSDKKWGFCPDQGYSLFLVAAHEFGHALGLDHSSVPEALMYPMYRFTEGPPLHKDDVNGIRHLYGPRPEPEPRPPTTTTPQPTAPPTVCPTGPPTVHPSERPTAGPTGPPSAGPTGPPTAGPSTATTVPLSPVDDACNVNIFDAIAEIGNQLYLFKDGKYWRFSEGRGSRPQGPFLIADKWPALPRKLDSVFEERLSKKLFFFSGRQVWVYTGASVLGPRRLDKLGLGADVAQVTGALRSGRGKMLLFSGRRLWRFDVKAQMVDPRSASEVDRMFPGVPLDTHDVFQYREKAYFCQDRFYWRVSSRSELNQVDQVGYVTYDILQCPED

[6] = target: Disintegrin and metalloproteinase domain-containing protein 17 (Homo sapiens, UniProt P78536); experiment: Effect on TNF-Alpha release in LPS-stimulated human whole blood assay; type: functional, tissue-based
Disintegrin and metalloproteinase domain-containing protein 17 (Homo sapiens, UniProt P78536), sequence (P78536 whole entry, the tested form may be a part): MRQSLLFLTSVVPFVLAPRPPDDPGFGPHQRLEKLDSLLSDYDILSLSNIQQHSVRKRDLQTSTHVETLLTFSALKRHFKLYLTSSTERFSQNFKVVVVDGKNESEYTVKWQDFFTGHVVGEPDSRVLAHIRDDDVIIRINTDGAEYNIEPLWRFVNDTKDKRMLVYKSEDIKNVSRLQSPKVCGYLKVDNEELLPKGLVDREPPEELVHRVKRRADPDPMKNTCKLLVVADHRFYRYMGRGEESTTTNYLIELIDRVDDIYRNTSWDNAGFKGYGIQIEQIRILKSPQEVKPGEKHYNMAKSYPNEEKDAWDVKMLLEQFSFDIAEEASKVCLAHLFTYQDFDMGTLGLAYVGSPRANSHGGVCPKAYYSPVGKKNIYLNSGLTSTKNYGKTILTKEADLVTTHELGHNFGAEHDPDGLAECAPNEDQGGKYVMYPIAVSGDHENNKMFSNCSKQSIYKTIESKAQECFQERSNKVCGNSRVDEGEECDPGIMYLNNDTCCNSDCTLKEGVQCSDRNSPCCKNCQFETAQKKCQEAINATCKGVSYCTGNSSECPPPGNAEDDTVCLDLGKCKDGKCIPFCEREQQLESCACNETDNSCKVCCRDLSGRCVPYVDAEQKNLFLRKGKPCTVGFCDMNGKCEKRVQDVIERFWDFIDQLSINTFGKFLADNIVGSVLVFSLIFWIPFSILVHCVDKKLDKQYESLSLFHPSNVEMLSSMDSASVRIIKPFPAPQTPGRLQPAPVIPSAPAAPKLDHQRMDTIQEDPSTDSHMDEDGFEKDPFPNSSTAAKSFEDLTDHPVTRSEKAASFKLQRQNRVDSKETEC

Mus musculus [7] = experiment: Compound was tested for anti TNF-alpha activity using LPS mouse model at 5 mg/kg p.o.; type: functional; details: route oral
Caco-2 [8] = experiment: Permeability action in Caco-2 cell; type: functional, Homo sapiens

72 kDa type IV collagenase, sequence (P08253 whole entry): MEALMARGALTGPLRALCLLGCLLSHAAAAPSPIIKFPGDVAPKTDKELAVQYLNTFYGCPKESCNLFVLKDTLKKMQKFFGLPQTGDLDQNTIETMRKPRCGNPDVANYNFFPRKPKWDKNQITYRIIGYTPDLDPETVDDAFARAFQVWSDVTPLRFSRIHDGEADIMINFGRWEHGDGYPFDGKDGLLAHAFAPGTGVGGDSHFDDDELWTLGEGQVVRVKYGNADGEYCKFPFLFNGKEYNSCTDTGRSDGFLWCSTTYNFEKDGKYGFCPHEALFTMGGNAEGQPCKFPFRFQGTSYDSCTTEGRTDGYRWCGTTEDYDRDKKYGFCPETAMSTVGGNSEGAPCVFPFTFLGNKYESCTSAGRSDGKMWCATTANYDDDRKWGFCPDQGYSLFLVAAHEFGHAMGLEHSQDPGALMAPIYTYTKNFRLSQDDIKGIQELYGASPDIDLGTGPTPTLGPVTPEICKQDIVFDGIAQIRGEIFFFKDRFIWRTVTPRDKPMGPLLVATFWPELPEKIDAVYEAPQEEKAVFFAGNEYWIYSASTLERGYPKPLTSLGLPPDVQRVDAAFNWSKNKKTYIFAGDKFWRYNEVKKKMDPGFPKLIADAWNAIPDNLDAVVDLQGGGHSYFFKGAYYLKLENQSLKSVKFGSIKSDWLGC

Structure (SMILES)	Caco-2 Papp (Caco-2 [1])	Ki [2]	Ki (Interstitial collagenase)	IC50 [3]	inhibition in vivo at 10 mg/kg (Mus musculus [4])	Ki (Collagenase 3)	Ki [5]	IC50 [6]	ED50 (Mus musculus [4])	inhibition in vivo at 5 mg/kg (Mus musculus [7])	Caco-2 Papp (Caco-2 [8])
CCC(C)N1CCC(C(=O)NO)C(CS(=O)(=O)c2ccc(OCc3cc(C)nc4ccccc34)cc2)C1 (configuration not stated)	1.8 ×10⁻⁶ cm/s	> 3300 nM	> 4900 nM	< 1 nM	33%	> 5000 nM	> 2100 nM	1070 nM	–	–	–
CONC(=O)[C@H]1CCCN(C)[C@@H]1C(=O)Nc1ccc(OCc2cc(C)nc3ccccc23)cc1	2.1 ×10⁻⁶ cm/s	> 3300 nM	> 4900 nM	6.2 nM	> 50%	–	> 2100 nM	20 nM	3 mg/kg	–	–
Cc1cc(COc2ccc(S(=O)(=O)CC3(CC(=O)NO)CCC3)cc2)c2ccccc2n1	4.9 ×10⁻⁶ cm/s	2570 nM	> 4900 nM	< 1 nM	–	753 nM	> 2100 nM	223 nM	–	86%	–
Cc1cc(COc2ccc(S(=O)(=O)CC3(CC(=O)NO)CCCNC3)cc2)c2ccccc2n1 (configuration not stated)	0.1 ×10⁻⁶ cm/s	> 3300 nM	> 4900 nM	2.8 nM	–	> 5000 nM	> 2100 nM	123 nM	–	31%	–
Cc1cc(COc2ccc(S(=O)(=O)CC3C(C(=O)NO)CCN3C)cc2)c2ccccc2n1 (configuration not stated)	1 ×10⁻⁶ cm/s	> 3300 nM	> 4900 nM	< 1 nM	50%	1710 nM	> 2100 nM	180 nM	2.5 mg/kg	–	–
C=CCN1CCC(C(=O)NO)C(CS(=O)(=O)c2ccc(OCc3cc(C)nc4ccccc34)cc2)C1 (configuration not stated)	0.97 ×10⁻⁶ cm/s	> 3300 nM	> 4900 nM	1.8 nM	25%	503 nM	> 2100 nM	160 nM	–	–	–
Cc1cc(COc2ccc(S(=O)(=O)CC3(CC(=O)NO)CCN(C(C)C)C3)cc2)c2ccccc2n1 (configuration not stated)	0.2 ×10⁻⁶ cm/s	1330 nM	> 4900 nM	1.6 nM	–	653 nM	2100 nM	77 nM	–	37%	–
Cc1cc(COc2ccc(S(=O)(=O)CC3(CC(=O)NO)CCCN(CC(C)C)C3)cc2)c2ccccc2n1 (configuration not stated)	0.7 ×10⁻⁶ cm/s	> 3300 nM	> 4900 nM	3.3 nM	–	> 5000 nM	> 2100 nM	2500 nM	–	25%	–
Cc1cc(COc2ccc(S(=O)(=O)CC3(CC(=O)NO)CCN(CC(C)C)C3)cc2)c2ccccc2n1 (configuration not stated)	0.8 ×10⁻⁶ cm/s	2170 nM	> 4900 nM	2.6 nM	–	603 nM	> 2100 nM	161 nM	–	22%	–
Cc1cc(COc2ccc(S(=O)(=O)CC3(CC(=O)NO)CCCN(C)C3)cc2)c2ccccc2n1 (configuration not stated)	0.2 ×10⁻⁶ cm/s	> 3300 nM	> 4900 nM	3.6 nM	–	3870 nM	> 2100 nM	208 nM	–	49%	–
Cc1cc(COc2ccc(S(=O)(=O)CC3(CC(=O)NO)CCCCC3)cc2)c2ccccc2n1	22 ×10⁻⁶ cm/s	1400 nM	> 4900 nM	< 1 nM	–	1210 nM	> 2100 nM	867 nM	–	59%	–
Cc1cc(COc2ccc(S(=O)(=O)CC3(CC(=O)NO)CCNCC3)cc2)c2ccccc2n1	0.1 ×10⁻⁶ cm/s	> 3300 nM	> 4900 nM	14 nM	–	> 5000 nM	> 2100 nM	–	–	57%	–
Cc1cc(COc2ccc(S(=O)(=O)CC3CN(C(C)C)CCC3C(=O)NO)cc2)c2ccccc2n1 (configuration not stated)	0.1 ×10⁻⁶ cm/s	> 3300 nM	> 4900 nM	1.5 nM	38%	> 5000 nM	> 2100 nM	230 nM	–	–	–
Cc1cc(COc2ccc(S(=O)(=O)CC3(CC(=O)NO)CCN(C)C3)cc2)c2ccccc2n1 (configuration not stated)	0.3 ×10⁻⁶ cm/s	> 3300 nM	> 4900 nM	3.2 nM	–	> 5000 nM	> 2100 nM	109 nM	–	28%	–
CCCCN1CCC(C(=O)NO)C(CS(=O)(=O)c2ccc(OCc3cc(C)nc4ccccc34)cc2)C1 (configuration not stated)	1.6 ×10⁻⁶ cm/s	> 3300 nM	> 4900 nM	< 1 nM	35%	> 5000 nM	> 2100 nM	900 nM	–	–	–
Cc1cc(COc2ccc(S(=O)(=O)CC3(CC(=O)NO)CCNC3)cc2)c2ccccc2n1 (configuration not stated)	0.1 ×10⁻⁶ cm/s	> 3300 nM	> 4900 nM	1.5 nM	–	3270 nM	> 2100 nM	76 nM	–	34%	–
C#CN1CCC(C(=O)NO)C(CS(=O)(=O)c2ccc(OCc3cc(C)nc4ccccc34)cc2)C1 (configuration not stated)	1.3 ×10⁻⁶ cm/s	> 3300 nM	> 4900 nM	1 nM	24%	377 nM	> 2100 nM	180 nM	–	–	–
Cc1cc(COc2ccc(S(=O)(=O)CC3CNCCC3C(=O)NO)cc2)c2ccccc2n1 (configuration not stated)	–	> 3300 nM	> 4900 nM	1 nM	–	> 5000 nM	> 2100 nM	250 nM	–	–	0.1 ×10⁻⁶ cm/s
Cc1cc(COc2ccc(S(=O)(=O)CC3NCCC3C(=O)NO)cc2)c2ccccc2n1 (configuration not stated)	0.1 ×10⁻⁶ cm/s	> 3300 nM	> 4900 nM	< 1 nM	20%	955 nM	> 2100 nM	83 nM	–	–	–
CCCCCN1CCC(CC(=O)NO)(CS(=O)(=O)c2ccc(OCc3cc(C)nc4ccccc34)cc2)C1 (configuration not stated)	–	> 3300 nM	> 4900 nM	3.4 nM	–	1760 nM	> 2100 nM	418 nM	–	22%	–
Cc1cc(COc2ccc(S(=O)(=O)CC3(CC(=O)NO)CCCN3)cc2)c2ccccc2n1 (configuration not stated)	0.4 ×10⁻⁶ cm/s	> 3300 nM	> 4900 nM	1 nM	–	> 5000 nM	> 2100 nM	403 nM	–	19%	–
Cc1cc(COc2ccc(S(=O)(=O)CC3(CC(=O)NO)CCCO3)cc2)c2ccccc2n1 (configuration not stated)	5 ×10⁻⁶ cm/s	> 3300 nM	> 4900 nM	1 nM	–	> 5000 nM	> 2100 nM	913 nM	–	57%	–
Cc1cc(COc2ccc(S(=O)(=O)CC3(CC(=O)NO)CCCCN3)cc2)c2ccccc2n1 (configuration not stated)	1.7 ×10⁻⁶ cm/s	> 3300 nM	> 4900 nM	< 1 nM	–	753 nM	> 2100 nM	632 nM	–	50%	–
